Source: PubChem
Lipid droplet – inhibitors of hepatocyte lipid droplet formation, primary screen, imaging, high-throughput imaging, BODIPY stain; AML12 mouse hepatocytes, oleate lipid droplets; inhibition, % at 6.5 µM; AID 1656, 2009; 240,000 compounds, 0.4% hits;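 active = lipid droplet intensity inhibited by at least 50%, with more than 500 cells counted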
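Material – mouse AML12 hepatocyte cell line, fixed after treatment · Compound dosing – one dose, 6.5 µM compound · Times – compound with oleate, overnight · Measured by – Image-based BODIPY and DAPI two-channel analysis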
MEKK2mut PB1 HTS – MEK5 binding signal on mutant MEKK2 PB1, primary screen, biochemical, multiplex bead flow cytometry, Alexa488-MEK5. Alexa488-MEK5 binding to MEKK2 mutant. percent response, % at 10 µM. 290,000 compounds, 0.35% hits. AID 1530, 2009; in the data active = percent response above about 24%, passing the limit was not always enough
MEKK3 PB1 HTS – modulators of MEKK3-MEK5 PB1 binding, primary screen, biochemical, wildtype MEKK3, multiplex bead flow cytometry, Alexa488-MEK5. bead-based flow cytometry, Alexa488-MEK5 binding to MEKK3; actives lie on both sides; 0 = blocked by unlabeled MEK5, 100 = vehicle. Mitogen-activated protein kinase kinase kinase 3 (Homo sapiens), Q99759. 290,000 compounds, 1.4% hits. binding response (% of control), % at 10 µM;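 active = binding response more than 3 SD above or below the average of its plate-row segment, actives on both sides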;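 note: Alexa488 bead fluorescence after subtracting the streptavidin-only scavenger bead signal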
Target sequence (Q99759 whole entry, looked up): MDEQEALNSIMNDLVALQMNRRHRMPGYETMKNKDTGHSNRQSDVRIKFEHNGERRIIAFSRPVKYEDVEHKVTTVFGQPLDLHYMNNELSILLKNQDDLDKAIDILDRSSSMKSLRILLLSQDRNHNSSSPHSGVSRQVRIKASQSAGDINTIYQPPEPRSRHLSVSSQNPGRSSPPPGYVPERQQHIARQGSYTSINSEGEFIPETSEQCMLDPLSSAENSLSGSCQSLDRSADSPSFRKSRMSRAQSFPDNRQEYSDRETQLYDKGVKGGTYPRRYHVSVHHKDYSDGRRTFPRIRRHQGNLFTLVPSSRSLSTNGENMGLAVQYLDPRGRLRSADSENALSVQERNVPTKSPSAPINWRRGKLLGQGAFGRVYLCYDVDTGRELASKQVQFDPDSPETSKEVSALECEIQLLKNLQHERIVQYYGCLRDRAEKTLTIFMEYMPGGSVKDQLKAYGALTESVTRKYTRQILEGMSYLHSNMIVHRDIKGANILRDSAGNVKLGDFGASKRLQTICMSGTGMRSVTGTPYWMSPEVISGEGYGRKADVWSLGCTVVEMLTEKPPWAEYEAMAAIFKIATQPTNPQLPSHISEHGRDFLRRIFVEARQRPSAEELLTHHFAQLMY
MEKK2wt PB1 HTS – modulators of MEK5 binding to wildtype MEKK2, primary screen, biochemical, multiplex bead flow cytometry, Alexa488-MEK5; binding response (% of control), % at 10 µM; Alexa488-MEK5 binding to MEKK2 WT; actives lie on both sides; 290,000 compounds, 1.1% hits; Mitogen-activated protein kinase kinase kinase 2 (Homo sapiens), Q9Y2U5; in the data active = binding response below about 67% or above about 130%
MEKK2wt confirm – modulators of MEK5 binding to wildtype MEKK2, confirmation, biochemical, single concentration, multiplex bead flow cytometry | 5,900 compounds, 2.4% hits | binding response (% of control), % at 10 µM | shares compounds with MEKK3 PB1 HTS | Alexa488-MEK5 binding to MEKK2 WT; actives lie on both sides | AID 1892, 2009; in the data active = binding response below about 16% or above about 210%; inactive = in between
MEKK2mut confirm – mutant MEKK2 PB1-MEK5 binding signal retest – biochemical, single concentration, multiplex bead flow cytometry, confirmation. 5,900 compounds, 2% hits. shares compounds with MEKK3 PB1 HTS. Alexa488-MEK5 binding to MEKK2 mutant. percent response, % at 10 µM; in the data active = percent response mostly above about 71%, no sharp cut-off; inactive = mostly below about 38%;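 note: higher means compound restores mutant binding toward wildtype level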
MEKK3 confirm – MEKK3 wild-type PB1 binding to MEK5, inhibitors, confirmation, biochemical, bead multiplex flow cytometry, single concentration, wildtype; shares compounds with MEKK3 PB1 HTS; Alexa488-MEK5 binding to MEKK3; hits give low values; binding response (% of control), % at 10 µM; 5,900 compounds, 1.8% hits;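 active = binding response below 72% of control, or above a set upper limit, though filed actives all read lower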;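 note: lower values mean stronger disruption of MEK5 binding to MEKK3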
A number is an active result; n = inactive; x = not tested or not shown; [ ] = dose if it differs, or a comment. In the library only some 2.6% were active in any assay of this set; here they are far more common.

SMILES | Lipid droplet | MEKK2mut PB1 HTS | MEKK3 PB1 HTS | MEKK2wt PB1 HTS | MEKK2wt confirm | MEKK2mut confirm | MEKK3 confirm
O=C(Nc1ccccc1-c1ccccc1)NC1CCN(C(=O)N2CCOCC2)CC1 | n | n | 122 | n | n | n | n
CC1CCC(C(C)C)C(OC(=O)Cn2c(-c3ccc(Cl)cc3)[n+](C)c3ccccc32)C1 (configuration not stated) | n | n | n | n | x | x | x
Cc1ccc(C(=O)COC(=O)c2ccncc2)cc1[N+](=O)[O-] | n | n | 52.0[inhibitor] | n | n | n | n
Clc1cccc(CN2CCC(Cc3ccccc3)CC2)c1 | x | n | n | n | x | x | x
COc1ccc(C(CCN2CCCC(C)C2)c2c(OC)cc(OC)c3c(-c4ccccc4)cc(=O)oc23)cc1 (configuration not stated) | n | 41 | n | 207 | n | n | n
COc1cc(S(=O)(=O)n2nc(C)cc2C)c(OC)cc1Cl | n | n | 2.0[inhibitor] | -2.0[inhibitor] | n | n | n
CC(=O)Nc1cc(C(=O)NCCN2CCN(Cc3ccccc3)CC2)ccc1Sc1ccc(C)cc1 | n | n | n | n | x | x | x
COc1ccc(Nc2cc(C(=O)NCc3ccco3)c3ccccc3n2)c(OC)c1 | n | n | 133 | n | n | n | n
NNC(=O)C(=O)NCCCN1CCOCC1 | n | n | n | n | x | x | x
COc1cc(CN(C)CC2CCCN(CCc3cccc(C(F)(F)F)c3)C2)ccc1O (configuration not stated) | n | 28.0 | n | 156.0 | n | n | n
CCn1cc(C(=O)N[C@@H](CCSC)C(=O)NCCCn2ccnc2)c(=O)c2cc3c(cc21)OCO3 | n | n | n | n | x | x | x
O=C1CCN(C(=O)Nc2ccccc2Cl)N1 | x | n | 48[inhibitor] | n | n | n | n
O=C(COC(=O)c1ccc(S(=O)(=O)N2CCOCC2)cc1)NC1CCCCCCC1 | n | n | n | n | x | x | x
Cc1ccccc1S(=O)(=O)c1cc(C#N)c(=O)[nH]c1N | n | n | 69[inhibitor] | n | n | n | n
Cc1nn2c(N3CCN(CCO)CC3)c3c(nc2c1-c1ccccc1)CCCC3 | n | n | n | n | x | x | x
N#CCC(=O)N/N=C/c1ccc(N2N=C(c3ccccc3)CC2c2ccccc2)cc1 (configuration not stated) | n | n | n | n | x | x | x
CN(C)CCCn1cnc2c(c1=N)C(c1ccccc1)c1ccc3ccccc3c1O2 (configuration not stated) | n | 26 | n | 170 | n | n | n
COc1ccc(-n2nc(C(=O)NCC(=O)NCc3ccc(F)cc3)c3ccccc3c2=O)c(OC)c1 | x | n | n | n | x | x | x
CCOc1ccc2nc(C)cc(C(=O)O)c2c1 | x | n | 0.0[inhibitor] | -7.0[inhibitor] | n | n | n
Cc1ccc(NC(=O)Cc2nnc(SCC(=O)NC3=NCCS3)n2C)cc1 | n | n | n | n | x | x | x
Nc1ccc2nc(CCCCCCCCc3nc4ccc(N)cc4[nH]3)[nH]c2c1 | n | n | n | 140.0 | n | n | n
Cc1ccc(CSCCC(=O)NCCC2=CCCCC2)cc1 | n | n | 130.0 | n | n | n | n
Cc1c(OCC(=O)NC2CCN(Cc3ccccc3)CC2)ccc2c3c(c(=O)oc12)CCC3 | n | n | n | n | x | x | x
CCCCN(C(=O)/C=C/c1ccco1)c1c(N)n(CCC)c(=O)[nH]c1=O | n | n | n | n | x | x | x
CN(C)CCCNc1ccc(-c2cc(Nc3cccc(Cl)c3)ncn2)cn1 | n | n | n | 159.0 | n | n | n
SMILES | Lipid droplet | MEKK2mut PB1 HTS | MEKK3 PB1 HTS | MEKK2wt PB1 HTS | MEKK2wt confirm | MEKK2mut confirm | MEKK3 confirm
O=C(c1c[nH]c(C(=O)C(Cl)(Cl)Cl)c1)c1ccc(F)cc1F | n | n | n | n | x | x | x
O=C(N/N=C\c1ccc[nH]1)C1COc2ccccc2O1 (configuration not stated) | n | n | n | n | x | x | x
CCCn1nc2cc(C(=O)NCCc3ccc(C)cc3)ccc2c1OCC | x | n | n | n | x | x | x
COc1ccc(N2CCN(C(=O)CSc3ccc([N+](=O)[O-])cc3)CC2)cc1 | n | n | n | n | x | x | x
Cc1oc(-c2ccc3ccccc3c2)nc1CN(C)C(C)c1ccncn1 (configuration not stated) | n | n | n | n | x | x | x
Cn1nnc2ccccc2c1=O | n | n | 141.0 | n | n | n | n
c1ccc(-c2csc(NC3CCCCC3)n2)cc1 | n | n | n | n | x | x | x
CCSc1nnc(N)s1 | x | n | n | n | x | x | x
C=CCN(C(=O)c1csnn1)C(C(=O)NC1CCCCC1)c1ccc(F)cc1 (configuration not stated) | n | n | n | n | x | x | x
CCN(CC(=O)Nc1c(F)cccc1F)C(=O)COc1ccc2c(C)cc(=O)oc2c1 | n | n | 41.0[inhibitor] | 44.0[inhibitor] | n | n | n
O=C(COC(=O)c1ccc(S(=O)(=O)N2CCc3ccccc3C2)cc1)NC1CCS(=O)(=O)C1 (configuration not stated) | n | n | 50.0[inhibitor] | n | n | n | n
CCN1CCN(Cc2ccc(NC(=O)c3ccc(C)c(NC(=O)C4=NN(c5ccccc5)C(=O)C4)c3)cc2C(F)(F)F)CC1 | n | n | n | n | x | x | x
CCC1(c2ccc(Cl)cc2)NC(=S)N(c2ccccc2)N1 (configuration not stated) | n | n | 128.0 | n | n | n | n
O=S(=O)(c1cccc2cccnc12)N1CCCCC1 | n | n | n | n | x | x | x
